The values that follow come from ChEMBL document CHEMBL4613298, “GPBAR1 Activation by C6-Substituted Hyodeoxycholane Analogues Protect against Colitis” (ACS Med Chem Lett, 2020).

Calls of active or inactive are those of the source. No cut-off for these calls is given here.

The target of series [1] is T1, G-protein coupled bile acid receptor 1 (Homo sapiens) (UniProt Q8TDU6).
T1 sequence (whole entry): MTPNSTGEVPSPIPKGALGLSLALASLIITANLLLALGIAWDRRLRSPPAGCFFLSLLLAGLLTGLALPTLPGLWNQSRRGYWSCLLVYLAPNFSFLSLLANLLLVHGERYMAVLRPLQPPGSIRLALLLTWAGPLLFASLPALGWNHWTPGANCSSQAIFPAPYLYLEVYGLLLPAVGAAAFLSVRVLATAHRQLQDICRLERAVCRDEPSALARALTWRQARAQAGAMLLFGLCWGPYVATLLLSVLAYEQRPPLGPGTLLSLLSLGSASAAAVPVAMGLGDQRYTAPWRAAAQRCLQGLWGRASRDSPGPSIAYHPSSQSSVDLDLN
In words: Transactivation of human GPBAR1 receptor expressed in HEK293T cells assessed as maximum receptor activation at 10 uM after 18 hrs by cAMP response element driven renilla-luciferase dual reporter gene assay relative to TLCA. In kind it is functional, cell-based. Particulars: HEK-293T. The gist of the method:
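HEK-293T cells transfected with GPBAR1 and a CRE-driven luciferase reporter, exposed to compound at 10 μM. Efficacy is maximal CRE transactivation as percent of that caused by TLCA (10 μM). One experiment, triplicate.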

Series [2] addresses T2, Bile acid receptor (Homo sapiens) (UniProt Q96RI1).
T2 sequence (whole entry): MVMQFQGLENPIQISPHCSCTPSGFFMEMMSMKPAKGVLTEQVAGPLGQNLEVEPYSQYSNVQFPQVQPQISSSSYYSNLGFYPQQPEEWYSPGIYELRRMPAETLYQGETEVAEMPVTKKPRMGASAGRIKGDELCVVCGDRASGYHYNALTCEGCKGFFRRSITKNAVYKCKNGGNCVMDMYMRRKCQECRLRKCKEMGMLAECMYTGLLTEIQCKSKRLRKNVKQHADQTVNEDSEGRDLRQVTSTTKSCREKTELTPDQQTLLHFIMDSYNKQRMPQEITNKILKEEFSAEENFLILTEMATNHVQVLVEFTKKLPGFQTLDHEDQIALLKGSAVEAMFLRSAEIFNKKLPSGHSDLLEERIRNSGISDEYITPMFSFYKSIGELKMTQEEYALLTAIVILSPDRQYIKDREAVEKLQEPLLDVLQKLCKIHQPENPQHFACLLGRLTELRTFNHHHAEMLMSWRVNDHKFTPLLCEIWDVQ
In words: Transactivation of FXR (unknown origin) expressed in HepG2 cells co-expressing pSG5RXR/pGL4.70 assessed as maximum receptor activation at 10 uM after 18 hrs by IR1 driven dual renilla-luciferase reporter gene assay relative to relative to CDCA. In kind it is cell-based. The gist of the method:
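FXR reporter assay in HepG2 cells transfected with FXR and an IR1-driven luciferase reporter, compound at 10 μM. Efficacy is maximal IR1 transactivation relative to CDCA (10 μM). One experiment, triplicate.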

The species entered for another series is Homo sapiens. In words: Selectivity index, ratio of transactivation of human GPBAR1 receptor expressed in HEK293T cells assessed as maximum receptor activation at 10 uM to transactivation of human FXR (unknown origin) expressed in HepG2 cells co-expressing pSG5RXR/pGL4.70 assessed as maximum receptor activation at 10 uM. The format is cell-based. Put shortly: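 Ratio of percent activity at GPBAR1 (HEK-293T, CRE-luciferase, 10 μM, vs TLCA 10 μM) to percent activity at FXR (HepG2, IR1-luciferase, 10 μM, vs CDCA 10 μM). Both taken from the same triplicate experiment.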

Series [3] can be described thus: Aqueous solubility of compound in pH 7.4 PBS/MeOH at 10 mM after 24 hrs by LC-MS analysis. Particulars: buffer, pH 7.4, 24 h, 10000 µM. In kind it is physicochemical.
Series [4] addresses T1, G-protein coupled bile acid receptor 1 (Homo sapiens). In words: Agonist activity at GPBAR1 receptor in human THP1 cells assessed as reduction in LPS-induced IL-1beta expression at 10 uM after 18 hrs by RT-PCR analysis. Particulars: THP-1. In kind it is cell-based. Put shortly: (§1)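 THP1 monocytic/macrophage cells primed with LPS, then coincubated with or without test agent at 10 μM; expression of cytokine genes (IL-1β, IL-6, TNF-α, IL-10) measured.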

Series [5] shares this target. In words: Agonist activity at GPBAR1 receptor in human THP1 cells assessed as reduction in LPS-induced IL-6 expression at 10 uM after 18 hrs by RT-PCR analysis. The format is cell-based. The settings on record: THP-1. Put shortly: as §1
Series [6] shares this target. In words: Transactivation of human GPBAR1 receptor expressed in HEK293T cells at 10 to 50 uM after 18 hrs by cAMP response element driven renilla-luciferase dual reporter gene assay. The format is functional, cell-based. The settings on record: HEK-293T.
The target in series [7] is T2, Bile acid receptor (Homo sapiens). In words: Agonist activity at GST-tagged FXR-LBD (unknown origin) assessed as biotinylated SRC-1 recruitment at 10 uM after 30 mins by Alpha Screen assay.
The target in series [8] is T3, G-protein coupled bile acid receptor 1 (Homo sapiens, UniProt Q8TDU6).
T3 sequence (Q8TDU6 whole entry): T1 sequence (whole entry)
In words: Agonist activity at human GPBAR1 receptor expressed in HEK293T cells after 18 hrs by cAMP response element driven renilla-luciferase dual reporter gene assay. In kind it is functional, cell-based, HEK-293T. The gist of the method:
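GPBAR1 transactivation in transfected HEK-293T cells carrying a CRE-luciferase reporter; potency expressed as EC50. Data from one experiment run in triplicate.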

Series [9] deals with T1, G-protein coupled bile acid receptor 1 (Homo sapiens). In words: Agonist activity at GPBAR1 receptor in human THP1 cells assessed as reduction in LPS-induced TNFalpha expression at 10 uM after 18 hrs by RT-PCR analysis. In kind it is cell-based. Particulars: THP-1. The gist of the method: as §1

For `C[C@H](CC#N)[C@H]1CC[C@H]2[C@@H]3C[C@@](C)(O)[C@@H]4C[C@H](O)CC[C@]4(C)[C@H]3CC[C@]12C`, the max activation in series [1] is 83.4%; in [2], 5.5%. Moreover, the Selectivity Index in the series filed under Homo sapiens was found to be 15.1. Further, the solubility entry in [3] was “Soluble”. Moreover, the result in series [4] and in [5] was Active.

Turning to `CC[C@@]1(O)C[C@@H]2[C@H](CC[C@]3(C)[C@@H]([C@H](C)CC#N)CC[C@@H]23)[C@@]2(C)CC[C@@H](O)C[C@H]12`, the result in series [6] and in series [7] was inactive.

Regarding `C[C@H](CC#N)[C@H]1CC[C@H]2[C@@H]3C[C@@](C)(O)[C@H]4C[C@H](O)CC[C@]4(C)[C@H]3CC[C@]12C`, the result in series [6] and in series [7] was inactive.

Turning to `C[C@H](CC#N)[C@H]1CC[C@H]2[C@@H]3C[C@@](O)(c4ccccc4)[C@@H]4C[C@H](O)CC[C@]4(C)[C@H]3CC[C@]12C`, the max activation in [1] worked out at 38.8%; in series [2] it was 18.2%. Moreover, the Selectivity Index in the series listed under Homo sapiens is 2.13.

Turning to `C[C@H](CC#N)[C@H]1CC[C@H]2[C@@H]3C[C@H](O)[C@@H]4C[C@H](O)CC[C@]4(C)[C@H]3CC[C@]12C`, the figures for the max activation in series [1] and in series [2] were 119% and 3.5%, respectively. This compound also yielded an EC50 in series [8] of 2.65 µM. For the same compound, the Selectivity Index in the series filed under Homo sapiens came to 33.9.

In the case of `C[C@H](CC#N)[C@H]1CC[C@H]2[C@@H]3C[C@](C)(O)[C@@H]4C[C@H](O)CC[C@]4(C)[C@H]3CC[C@]12C`, the max activation was 95.4% in series [1] and 6.4% in [2]. The Selectivity Index in the series listed under Homo sapiens came out at 14.9. Besides, in series [3], the solubility result is “Soluble”. In addition, the result in series [4], in [5] and in [9] was Active.

`CCC[C@@]1(O)C[C@@H]2[C@H](CC[C@]3(C)[C@@H]([C@H](C)CC#N)CC[C@@H]23)[C@@]2(C)CC[C@@H](O)C[C@H]12`: the outcome in series [6] and in [7] was inactive.

In the case of `CC[C@@]1(O)C[C@H]2[C@@H]3CC[C@H]([C@H](C)CC#N)[C@@]3(C)CC[C@@H]2[C@@]2(C)CC[C@@H](O)C[C@@H]12`, the max activation in series [1] was determined as 65.9%; in series [2], 6.6%. Moreover, in the series listed under Homo sapiens, the Selectivity Index was determined as 9.9. The solubility entry in series [3] was “Soluble”. The result in series [4], in series [5] and in series [9] was Active.

For `C=CC[C@@]1(O)C[C@@H]2[C@H](CC[C@]3(C)[C@@H]([C@H](C)CC#N)CC[C@@H]23)[C@@]2(C)CC[C@@H](O)C[C@H]12`, the outcome in series [6] and in [7] was inactive.

Turning to `CCC[C@]1(O)C[C@H]2[C@@H]3CC[C@H]([C@H](C)CC#N)[C@@]3(C)CC[C@@H]2[C@@]2(C)CC[C@@H](O)C[C@@H]12`, the max activation in series [1] was determined as 67.1%; in series [2] it was 3.1%. Moreover, the Selectivity Index in the series listed under Homo sapiens amounted to 21.6.

Turning to `C[C@H](CC#N)[C@H]1CC[C@H]2[C@@H]3C[C@](O)(Cc4ccccc4)[C@@H]4C[C@H](O)CC[C@]4(C)[C@H]3CC[C@]12C`, the max activation was found to be 8.3% in series [1] and 4.4% in series [2]. In the series filed under Homo sapiens, the Selectivity Index stood at 1.88.

In the case of `C=C[C@]1(O)C[C@@H]2[C@H](CC[C@]3(C)[C@@H]([C@H](C)CC#N)CC[C@@H]23)[C@@]2(C)CC[C@@H](O)C[C@H]21`, the values for the max activation in series [1] and in series [2] were 62.5% and 2.2%, respectively. In the series filed under Homo sapiens, the Selectivity Index was determined as 28.4.

In the case of `CC(C)[C@]1(O)C[C@@H]2[C@H](CC[C@]3(C)[C@@H]([C@H](C)CC#N)CC[C@@H]23)[C@@]2(C)CC[C@@H](O)C[C@H]21`, the values for the max activation in [1] and in series [2] were 22.2% and 4.3%, respectively. In addition, the Selectivity Index in the series listed under Homo sapiens was determined as 5.16.

With `C=CC[C@@]1(O)C[C@H]2[C@@H]3CC[C@H]([C@H](C)CC#N)[C@@]3(C)CC[C@@H]2[C@@]2(C)CC[C@@H](O)C[C@@H]12`, the max activation in series [1] amounted to 62.5%; in [2], 4.1%. Further, the EC50 in series [8] was 0.1 µM. Also, the Selectivity Index in the series listed under Homo sapiens amounted to 15.2.

For the compound `C=CCCC[C@]1(O)C[C@H]2[C@@H]3CC[C@H]([C@H](C)CC#N)[C@@]3(C)CC[C@@H]2[C@@]2(C)CC[C@@H](O)C[C@@H]12`, the max activation was determined as 90.1% in [1] and 1.6% in [2]. The Selectivity Index in the series filed under Homo sapiens is 56.3. Further, the solubility entry in series [3] is reported as “Soluble”. Moreover, the outcome in series [4] and in series [5] was Active.
